ChEMBL document CHEMBL1131232, “New azole antifungals. 3. Synthesis and antifungal activity of 3-substituted-4(3H)-quinazolinones” (J Med Chem, 1998)
In brackets after ≈: the same amount, converted by molar mass.

Experiments:
Candida albicans [1] = experiment: (§1) In vivo antifungal activity against murine candidosis model after peroral administration with 2.5 mg/kg at various time intervals. (percent protection for 100% mortality with untreated group); format: functional; details: route oral
Outline: (§2)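 Groups of 10 male mice were infected iv with 0.2 mL of C. albicans at 2 to 8×10^7 cfu/mL. Drug was given orally as a suspension in 1% Tween + 0.2% carboxymethylcellulose at 1, 4 and 24 h post-infection; controls got vehicle only. Survival was scored on days 3, 5, 7 and 9. Read-out was % survival on the day all untreated controls died, or on the day all mice given fluconazole at the same dose died.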

[2] = In vitro antifungal activity against 6 filamentous fungi; format: functional; details: read-out: MIC
Outline: (§3)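 Agar dilution on Kimmig's agar with 0.5% glycerol, using ATCC strains or clinical isolates. Drug stocks were 800 μg/mL in 50% ethanol, tested as 2-fold dilutions from 80 to 0.03 μg/mL. Inocula were 10⁵ cfu/mL. […] Geometric means took >80 as 160 and ≤0.03 as 0.03.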

[3] = In vitro for antifungal activity against 10 yeasts; format: functional; details: read-out: MIC; outline: as §3
Candida albicans [4] = experiment: (§4) In vivo antifungal activity against murine candidosis model after peroral administration with 2.5 mg/kg at various time intervals. (percent protection for 100% mortality with fluconazole-treated group.); format: functional; details: route oral; outline: as §2
Mus musculus [5] = experiment: In vivo antifungal activity against murine candidosis model after peroral administration with 0.5 mg/kg at various time intervals. (percent protection for 100% mortality with untreated group); format: functional; details: route oral; outline: as §2
Mus musculus [6] = experiment: In vivo antifungal activity against murine candidosis model after peroral administration with 0.5 mg/kg at various time intervals. (percent protection for 100% mortality with fluconazole-treated group.); format: functional; details: route oral; outline: as §2
Mus musculus [7] = experiment: as §1; format: functional; details: route oral; outline: as §2
Mus musculus [8] = experiment: as §4; format: functional; details: route oral; outline: as §2
Candida albicans [9] = experiment: In vivo antifungal activity against murine candidosis model after peroral administration with 1 mg/kg at various time intervals. (percent protection for 100% mortality with untreated group); format: functional; details: route oral; outline: as §2
Candida albicans [10] = experiment: In vivo antifungal activity against murine candidosis model after peroral administration with 1 mg/kg at various time intervals. (percent protection for 100% mortality with fluconazole-treated group.); format: functional; details: route oral; outline: as §2
Mus musculus [11] = experiment: In vivo antifungal activity against murine candidosis model after peroral administration with 0.5 mg/Kg at various time intervals. (percent protection for 100% mortality with untreated group); format: functional; outline: as §2
Candida albicans [12] = experiment: The compound was tested in vitro for antifungal activity against Candida albicans.; format: functional; outline: as §3
[13] = Half-life in rats after iv administration; format: ADME, organism-based; details: rat, in vivo
Candida albicans [14] = experiment: Tested in vivo for anti-candida activity in mice model 1 (dose: 0.5 mg/kg, untreated group).; format: functional
Candida albicans [15] = experiment: Tested in vivo for anti-candida activity in mice model 1 (dose:0.5 mg/kg, fluconazole-treated group); format: functional
Mus musculus [16] = experiment: In vivo antifungal activity against murine candidosis model after peroral administration with 0.5 mg/Kg at various time intervals. (percent protection for 100% mortality with fluconazole-treated group.); format: functional; outline: as §2
Mus musculus [17] = experiment: In vivo antifungal activity against murine candidosis model after peroral administration with 1 mg/Kg at various time intervals. (percent protection for 100% mortality with untreated group); format: functional; outline: as §2

| Compound | Protection (Candida albicans [1]) | MIC [2] | MIC [3] | Protection (Candida albicans [4]) | other results |
| --- | --- | --- | --- | --- | --- |
| C[C@@H](n1cnc2cc(Cl)ccc2c1=O)[C@](O)(Cn1ccnc1)c1ccc(F)cc1F | 0% | 28 µg/mL (≈ 65 µM) | 2 µg/mL (≈ 4.64 µM) | 0% | – |
| CCC(CC)n1ncn(-c2ccc(N3CCN(c4ccc5c(=O)n([C@H](C)[C@](O)(Cn6cncn6)c6ccc(F)cc6F)cnc5c4)CC3)cc2)c1=O | – | > 80 µg/mL | 2.3 µg/mL (≈ 3.24 µM) | – | Protection (Mus musculus [5]): 20%; Protection (Mus musculus [6]): 0% |
| COc1cc2ncn([C@H](C)[C@](O)(Cn3cncn3)c3ccc(F)cc3F)c(=O)c2cc1OC | 0% | 80 µg/mL (≈ 175 µM) | 7.6 µg/mL (≈ 16.6 µM) | 0% | – |
| C[C@H](n1cnc2cc(Cl)ccc2c1=O)[C@@](O)(Cn1cncn1)c1ccc(F)cc1F | – | > 80 µg/mL | 40 µg/mL (≈ 92.6 µM) | – | Protection (Mus musculus [7]): 0%; Protection (Mus musculus [8]): 0% |
| C[C@@H](n1cnc2cc(F)ccc2c1=O)[C@](O)(Cn1cncn1)c1ccc(F)cc1F | – | 2.5 µg/mL (≈ 6.02 µM) | 0.9 µg/mL (≈ 2.17 µM) | – | Protection (Candida albicans [9]): 0%; Protection (Candida albicans [10]): 0%; Protection (Mus musculus [11]): 0%; MIC (Candida albicans [12]): < 0.03 µg/mL; half-life [13]: 1.4 h |
| C[C@@H](n1ncn(-c2ccc(OCC(F)(F)C(F)F)cc2)c1=O)[C@](O)(Cn1cncn1)c1ccc(F)cc1F | – | 8.9 µg/mL (≈ 16.4 µM) | 2.6 µg/mL (≈ 4.79 µM) | – | Protection (Candida albicans [14]): 100%; Protection (Candida albicans [15]): 100% |
| C[C@@H](NC(=O)c1ccc(C(F)(F)F)cc1)[C@](O)(Cn1cncn1)c1ccc(F)cc1F | – | 22 µg/mL (≈ 50 µM) | 4.6 µg/mL (≈ 10.4 µM) | – | Protection (Candida albicans [14]): 100%; Protection (Candida albicans [15]): 100% |
| C[C@@H](n1cnc2cc(Cl)ccc2c1=O)[C@](O)(Cn1cncn1)c1ccccc1F | 20% | 1.1 µg/mL (≈ 2.66 µM) | 0.7 µg/mL (≈ 1.69 µM) | 0% | – |
| C[C@@H](n1cnc2c(Cl)cccc2c1=O)[C@](O)(Cn1cncn1)c1ccc(F)cc1F | 0% | 45 µg/mL (≈ 104 µM) | 2.5 µg/mL (≈ 5.79 µM) | 0% | – |
| COc1cccc2c(=O)n([C@H](C)[C@](O)(Cn3cncn3)c3ccc(F)cc3F)cnc12 | 0% | > 80 µg/mL | 10 µg/mL (≈ 23.4 µM) | 0% | – |
| C[C@@H](n1cnc2cc(Br)ccc2c1=O)[C@](O)(Cn1cncn1)c1ccc(F)cc1F | – | 0.8 µg/mL (≈ 1.68 µM) | 0.4 µg/mL (≈ 0.84 µM) | – | Protection (Candida albicans [9]): 30%; Protection (Candida albicans [10]): 0%; MIC (Candida albicans [12]): < 0.03 µg/mL; Protection (Mus musculus [16]): 0% |
| C[C@@H](n1cnc2cc(N(C)C)ccc2c1=O)[C@](O)(Cn1cncn1)c1ccc(F)cc1F | – | 71 µg/mL (≈ 161 µM) | 1.3 µg/mL (≈ 2.95 µM) | – | Protection (Mus musculus [17]): 0%; Protection (Candida albicans [10]): 0% |
